According to ChEMBL document CHEMBL1123408, “Influence of alkyl-chain fluorination on the action of mammary tumor inhibiting 2,3-bis(hydroxyphenyl)butanes and 2,3-bis(hydroxyphenyl)but-2-enes” (1986):
Where “and” joins values, the source holds several entries; their conditions need not be identical. Identical values can stand only once.

Assays:
[1] = target: T1, Estrogen receptor (Mus musculus) (UniProt O08537+P19785); experiment: (§1) Uterotrophic effect in mice at 0 ug dose; format: functional, tissue-based; parameters: unit not given here; details: Uterus
Procedure, shortened: (§2)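 Immature female NMRI mice, 20 days old, 10 per group, given daily sc injections of 0.1 mL olive oil solution for 3 days. Uteri removed 24 h after the last dose, fixed in Bouin's solution, washed, dried and weighed. Antiestrogenic testing measured inhibition of estrone-stimulated uterine growth.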

[2] = target: T1, Estrogen receptor (Mus musculus); experiment: (§3) Uterotrophic effect in mice at 1 ug dose; format: functional, tissue-based; parameters: unit not given here; details: Uterus; procedure, shortened: as §2
[3] = target: T1, Estrogen receptor (Mus musculus); experiment: Uterotrophic effect in mice at 10 ug dose; format: functional, tissue-based; parameters: unit not given here; details: Uterus; procedure, shortened: as §2
[4] = target: T1, Estrogen receptor (Mus musculus); experiment: (§4) Uterotrophic effect in mice at 100 ug dose; format: functional, tissue-based; parameters: unit not given here; details: Uterus; procedure, shortened: as §2
[5] = target: T1, Estrogen receptor (Mus musculus); experiment: as §1; format: functional, tissue-based; parameters: unit not given here; details: Uterus; procedure, shortened: as §2; remark: listed apart in the source
[6] = target: T1, Estrogen receptor (Mus musculus); experiment: Uterotrophic effect in mice at 0.1 ug dose; format: functional, tissue-based; parameters: unit not given here; details: Uterus; procedure, shortened: as §2
[7] = target: T1, Estrogen receptor (Mus musculus); experiment: (§5) Uterotrophic effect in mice at 1000 ug dose; format: functional, tissue-based; details: Uterus; procedure, shortened: as §2
[8] = target: T1, Estrogen receptor (Mus musculus); experiment: as §4; format: functional, tissue-based; parameters: unit not given here; details: Uterus; procedure, shortened: as §2; remark: listed apart in the source
[9] = target: T1, Estrogen receptor (Mus musculus); experiment: Uterotrophic effect in mice at 25 ug dose; format: functional, tissue-based; parameters: unit not given here; details: Uterus; procedure, shortened: as §2
[10] = target: T1, Estrogen receptor (Mus musculus); experiment: Uterotrophic effect in mice at 500 ug dose; format: functional, tissue-based; parameters: unit not given here; details: Uterus; procedure, shortened: as §2
[11] = target: T1, Estrogen receptor (Mus musculus); experiment: Uterotrophic effect in mice at 5 ug dose; format: functional, tissue-based; details: Uterus; procedure, shortened: as §2
[12] = target: T1, Estrogen receptor (Mus musculus); experiment: Uterotrophic effect in BD2F mice bearing transplantable hormone dependent MXT at 20 mg dose; format: functional, tissue-based; details: Uterus
Procedure, shortened: (§6)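 MXT-bearing female BD2F1 mice (10 per group) dosed sc in olive oil three times weekly for 6 weeks from the day after tumor transplantation. Uteri excised at sacrifice and dry weight determined; values given as mean ± SD.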

[13] = target: T1, Estrogen receptor (Mus musculus); experiment: Uterotrophic effect in BD2F mice bearing transplantable hormone dependent MXT at 4 mg dose; format: functional, tissue-based; procedure, shortened: as §6
[14] = species on record: Mus musculus; experiment: Relative average tumor wet weight in treated compared to untreated mice at 20 mg dose; format: functional
Procedure, shortened: (§7)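 Syngeneic female BD2F1 mice (8–10 weeks) received sc trocar implants of 1–2-mm³ MXT tumor pieces, 10 per group. Treatment began the next day: sc doses in olive oil (solution or suspension), three times weekly for 6 weeks. Tamoxifen-treated control group included. Tumor wet weight measured at sacrifice; expressed as % T/C versus untreated controls.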

[15] = species on record: Mus musculus; experiment: Relative average tumor wet weight in treated compared to untreated mice at 4 mg dose; format: functional; procedure, shortened: as §7
[16] = target: T1, Estrogen receptor (Mus musculus); experiment: as §4; format: functional, tissue-based; details: Uterus; procedure, shortened: as §2
[17] = target: T1, Estrogen receptor (Mus musculus); experiment: Uterotrophic effect in BD2F mice bearing transplantable hormone dependent MXT at 13.84 mg dose; format: functional, tissue-based; procedure, shortened: as §6
[18] = target: T1, Estrogen receptor (Mus musculus); experiment: Anti-uterotrophic effect in mice at 25 ug dose; format: functional
Procedure, shortened: (§8)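 Immature female NMRI mice, 20 days old (14.5 ± 1.2 g), randomized into groups of 10. Each received a daily sc injection of compound in 0.1 mL olive oil for 3 days, given together with estrone. Uteri were taken 24 h after the last injection, fixed in Bouin's solution, washed, dried and weighed. The read-out was inhibition of estrone-stimulated uterine growth.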

[19] = target: T1, Estrogen receptor (Mus musculus); experiment: Anti-uterotrophic effect in mice at 5 ug dose; format: functional; procedure, shortened: as §8
[20] = species on record: Mus musculus; experiment: Relative average tumor wet weight in treated compared to untreated mice at 13.84 mg dose; format: functional
Procedure, shortened: (§9)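 MXT mammary tumor pieces of 1-2 mm³ from syngeneic donors were implanted sc by trocar into female BD2F₁ mice aged 8-10 weeks (20.0 ± 1.7 g), groups of 10. From the next day, compound in olive oil was given sc three times weekly for 6 weeks. Tumor wet weight was measured at the end and expressed as % T/C.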

[21] = target: T1, Estrogen receptor (Mus musculus); experiment: Uterotrophic effect in BD2F mice bearing transplantable hormone dependent MXT at 2.77 mg dose; format: functional, tissue-based; procedure, shortened: as §6
[22] = species on record: Mus musculus; experiment: Relative average tumor wet weight in treated compared to untreated mice at 2.77 mg dose; format: functional; procedure, shortened: as §7
[23] = target: T1, Estrogen receptor (Mus musculus); experiment: as §3; format: functional, tissue-based; details: Uterus; procedure, shortened: as §2
[24] = target: T1, Estrogen receptor (Mus musculus); experiment: as §5; format: functional, tissue-based; parameters: unit not given here; details: Uterus; procedure, shortened: as §2
[25] = target: T1, Estrogen receptor (Mus musculus); experiment: Uterotrophic effect in mice at 5000 ug dose; format: functional, tissue-based; details: Uterus, in the assay text read “50 ug” for “5000 ug”; procedure, shortened: as §2
[26] = target: T1, Estrogen receptor (Mus musculus); experiment: Uterotrophic effect in BD2F mice bearing transplantable hormone dependent MXT at 2.76 mg dose; format: functional, tissue-based; details: Uterus; procedure, shortened: as §6
[27] = test system: Rattus norvegicus; experiment: Percent change in body weight in DMBA-Induced Hormone-Dependent Mammary Carcinoma rats at 18 mg/kg dose; format: functional
[28] = test system: Rattus norvegicus; experiment: Percent change in body weight in DMBA-Induced Hormone-Dependent Mammary Carcinoma rats at 36 mg/kg dose; format: functional
[29] = test system: Rattus norvegicus; experiment: Percent change in body weight in DMBA-Induced Hormone-Dependent Mammary Carcinoma rats at 72 mg/kg dose; format: functional
[30] = test system: Rattus norvegicus; experiment: Percent change in total tumor area in DMBA-Induced Hormone-Dependent Mammary Carcinoma rats at 36 mg/kg dose; format: functional
[31] = test system: Rattus norvegicus; experiment: Percent change in total tumor area in DMBA-Induced Hormone-Dependent Mammary Carcinoma rats at 18 mg/kg dose; format: functional
[32] = test system: Rattus norvegicus; experiment: Percent change in total tumor area in DMBA-Induced Hormone-Dependent Mammary Carcinoma rats at 72 mg/kg dose; format: functional
[33] = test system: Rattus norvegicus; experiment: Initial tumor number in DMBA-Induced Hormone-Dependent Mammary Carcinoma in rats at 72 mg/kg dose; format: functional
[34] = test system: Rattus norvegicus; experiment: Initial tumor number in DMBA-Induced Hormone-Dependent Mammary Carcinoma in rats at 18 mg/kg dose; format: functional
[35] = test system: Rattus norvegicus; experiment: Initial tumor number in DMBA-Induced Hormone-Dependent Mammary Carcinoma in rats at 36 mg/kg dose; format: functional
[36] = test system: Rattus norvegicus; experiment: Final tumor number in DMBA-Induced Hormone-Dependent Mammary Carcinoma in rats at 18 mg/kg dose; format: functional
[37] = test system: Rattus norvegicus; experiment: Final tumor number in DMBA-Induced Hormone-Dependent Mammary Carcinoma in rats at 36 mg/kg dose; format: functional
[38] = test system: Rattus norvegicus; experiment: Final tumor number in DMBA-Induced Hormone-Dependent Mammary Carcinoma in rats at 72 mg/kg dose; format: functional
[39] = test system: Rattus norvegicus; experiment: Percent unchanged tumors in DMBA-Induced Hormone-Dependent Mammary Carcinoma in rats at 18 mg/kg dose; format: functional
[40] = test system: Rattus norvegicus; experiment: Percent unchanged tumors in DMBA-Induced Hormone-Dependent Mammary Carcinoma in rats at 36 mg/kg dose; format: functional
[41] = test system: Rattus norvegicus; experiment: Percent unchanged tumors in DMBA-Induced Hormone-Dependent Mammary Carcinoma in rats at 72 mg/kg dose; format: functional
[42] = test system: Rattus norvegicus; experiment: Percent partial remission in DMBA-Induced Hormone-Dependent Mammary Carcinoma in rats at 18 mg/kg dose; format: functional
[43] = test system: Rattus norvegicus; experiment: Percent partial remission in DMBA-Induced Hormone-Dependent Mammary Carcinoma in rats at 36 mg/kg dose; format: functional
[44] = test system: Rattus norvegicus; experiment: Percent partial remission in DMBA-Induced Hormone-Dependent Mammary Carcinoma in rats at 72 mg/kg dose; format: functional
[45] = test system: Rattus norvegicus; experiment: Percent progression in DMBA-Induced Hormone-Dependent Mammary Carcinoma in rats at 18 mg/kg dose; format: functional
[46] = test system: Rattus norvegicus; experiment: Percent progression in DMBA-Induced Hormone-Dependent Mammary Carcinoma in rats at 36 mg/kg dose; format: functional
[47] = test system: Rattus norvegicus; experiment: Percent progression in DMBA-Induced Hormone-Dependent Mammary Carcinoma in rats at 72 mg/kg dose; format: functional
[48] = test system: Rattus norvegicus; experiment: Percent complete remission in DMBA-Induced Hormone-Dependent Mammary Carcinoma in rats at 18 mg/kg dose; format: functional
[49] = test system: Rattus norvegicus; experiment: Percent complete remission in DMBA-Induced Hormone-Dependent Mammary Carcinoma in rats at 36 mg/kg dose; format: functional
[50] = test system: Rattus norvegicus; experiment: Percent complete remission in DMBA-Induced Hormone-Dependent Mammary Carcinoma in rats at 72 mg/kg dose; format: functional
[51] = target: T1, Estrogen receptor (Mus musculus); experiment: Uterotrophic effect in BD2F mice bearing transplantable hormone dependent MXT at 0.8 mg dose; format: functional, tissue-based; procedure, shortened: as §6
[52] = species on record: Mus musculus; experiment: Relative average tumor wet weight in treated compared to untreated mice at 0.8 mg dose; format: functional; procedure, shortened: as §9

T1 sequence (O08537 whole entry, looked up): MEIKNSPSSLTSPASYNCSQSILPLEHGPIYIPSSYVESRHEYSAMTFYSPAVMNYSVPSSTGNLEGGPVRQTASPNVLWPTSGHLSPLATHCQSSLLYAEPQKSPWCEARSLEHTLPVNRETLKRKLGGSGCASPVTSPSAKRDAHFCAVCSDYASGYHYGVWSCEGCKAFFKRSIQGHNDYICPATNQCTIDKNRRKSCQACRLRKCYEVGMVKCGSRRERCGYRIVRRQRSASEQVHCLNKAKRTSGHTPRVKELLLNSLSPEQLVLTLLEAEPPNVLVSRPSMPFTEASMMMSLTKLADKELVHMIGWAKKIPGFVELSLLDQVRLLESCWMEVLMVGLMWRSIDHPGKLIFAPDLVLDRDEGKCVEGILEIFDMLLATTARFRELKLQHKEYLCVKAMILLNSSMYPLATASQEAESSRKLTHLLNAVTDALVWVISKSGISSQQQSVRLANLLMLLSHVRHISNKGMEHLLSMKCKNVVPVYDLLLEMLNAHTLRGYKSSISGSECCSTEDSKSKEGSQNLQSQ
T1 sequence (P19785 whole entry, looked up): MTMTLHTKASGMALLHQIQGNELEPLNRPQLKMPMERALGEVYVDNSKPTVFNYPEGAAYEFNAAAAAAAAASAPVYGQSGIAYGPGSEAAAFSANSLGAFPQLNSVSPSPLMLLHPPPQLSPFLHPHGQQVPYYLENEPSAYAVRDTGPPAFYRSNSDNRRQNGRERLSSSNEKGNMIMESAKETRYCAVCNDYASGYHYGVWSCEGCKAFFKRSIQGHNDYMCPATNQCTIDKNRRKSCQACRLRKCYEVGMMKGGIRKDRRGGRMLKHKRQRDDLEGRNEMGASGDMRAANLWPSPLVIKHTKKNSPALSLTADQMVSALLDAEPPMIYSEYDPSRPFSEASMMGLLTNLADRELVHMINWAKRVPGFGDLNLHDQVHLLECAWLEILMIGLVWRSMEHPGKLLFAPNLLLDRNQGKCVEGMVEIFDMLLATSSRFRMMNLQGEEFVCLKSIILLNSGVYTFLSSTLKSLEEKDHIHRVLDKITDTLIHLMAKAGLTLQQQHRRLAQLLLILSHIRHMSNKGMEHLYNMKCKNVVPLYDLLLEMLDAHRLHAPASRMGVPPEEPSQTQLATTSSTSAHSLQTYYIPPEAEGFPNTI

Oc1cccc(/C(=C(/c2cccc(O)c2)C(F)(F)F)C(F)(F)F)c1
Effect [1]: 11.1
Effect [2]: 25.3
Effect [3]: 29
Effect [4]: 45.5
Effect [5]: 14.8
Effect [6]: 15.7
Effect [7]: 51.8
Effect [8]: 47.8
Effect [9]: 47.4
Effect [10]: 52.6
Effect [11]: 43
Effect [12]: 82.1
Effect ([13]; Uterus): 74.8
TC [14]: 11.5%
TC [15]: 25.7%

C[C@H](c1ccc(O)cc1)[C@@H](C)c1ccc(O)cc1
Effect [16]: 42.2
Effect [1]: 11.8
Effect [2]: 22.6
Effect [3]: 28
Effect [5]: 14.8
Effect [6]: 17.7
Effect [7]: 34.8
Effect [8]: 45.1
Effect [9]: 36
Effect [10]: 56.5
Effect [11]: 33.6
Uterus effect [17]: 77.6
inhibition [18]: 14.1%
inhibition [19]: 23.8%
TC [20]: 23.1%
Uterus effect [21]: 79.9
TC [22]: 68.5%

C[C@H](c1cccc(O)c1)[C@@H](C)c1cccc(O)c1
Effect [1]: 11.9
Effect [23]: 11.7
Effect [3]: 12.4
Effect [4]: 12.6
Effect [24]: 13.1
Effect [5]: 11.2 and 9.9 and 10.5
Effect [6]: 38.5 [middle of 4 runs]
Effect [10]: 29
Effect [25]: 34.3
Effect [11]: 36.5
Effect ([17]; Uterus): 73.5
Effect [26]: 86.9
TC [20]: 66.5%
TC [22]: 106%
Change in weight [27]: 2.4%
Change in weight [28]: 1.6%
Change in weight [29]: 0.9%
Change in tumor area % [30]: 105%
Change in tumor area % [31]: 188%
Change in tumor area % [32]: 6%
No. of tumors [33]: 26
No. of tumors [34]: 21
No. of tumors [35]: 22
No. of tumors [36]: 16
No. of tumors [37]: 12
No. of tumors [38]: 22
Tumors [39]: 24%
Tumors [40]: 38%
Tumors [41]: 16%
Tumors [42]: 11%
Tumors [43]: 9%
Tumors [44]: 25%
Tumors [45]: 51%
Tumors [46]: 24%
Tumors [47]: 25%
Tumors [48]: 14%
Tumors [49]: 29%
Tumors [50]: 34%

Oc1ccc([C@H]([C@H](c2ccc(O)cc2)C(F)(F)F)C(F)(F)F)cc1
Effect [1]: 10.8
Effect [2]: 42.5
Effect [3]: 35.4
Effect [6]: 46.9
Uterus effect [13]: 188
Uterus effect [51]: 136
TC [52]: 21.3%
TC [15]: 7.2%
